# Experimental data as given in ChEMBL document CHEMBL4004811, “Enantiodivergence in the Biosynthesis of Bromotyrosine Alkaloids from Sponges?” (2017).
# The source made the active and inactive calls. The rule behind the calls is not given here.
# Legend:
# Format in all cases: functional
# [1] = system: Staphylococcus aureus; assay: Antimicrobial activity against methicillin-resistant Staphylococcus aureus ATCC BAA1026 after 18 hrs by MTT dye based TLC assay
# How it was run: (§1)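 Overlay TLC bioautography: samples applied to TLC plates and overlaid with the bacterial culture. The panel covered three S. aureus strains and one E. coli strain. Activity is read as minimum inhibitory quantity (MIQ, μg per spot).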
# [2] = system: Staphylococcus aureus; assay: Antimicrobial activity against multidrug-resistant Staphylococcus aureus after 18 hrs by MTT dye based TLC assay; how it was run: as §1
# [3] = system: Staphylococcus aureus; assay: Antimicrobial activity against methicillin-sensitive Staphylococcus aureus ATCC 29213 after 18 hrs by MTT dye based TLC assay
# How it was run: (§2)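 Overlay TLC bioautography: compounds applied on TLC plates and overlaid with the bacterial culture. Activity is reported as the minimum inhibitory quantity (MIQ), in μg of compound.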
# [4] = system: Escherichia coli; assay: Antimicrobial activity against Escherichia coli ATCC 25922 after 18 hrs by MTT dye based TLC assay; how it was run: as §2
SMILES,MIC [1],MIC [2],Activity [3],Activity [1],Activity [4],Activity [2],MIC [3]
CN[C@H](CC(C)C)C(=O)N[C@H]1C(=O)N[C@@H](CC(N)=O)C(=O)N[C@H]2C(=O)N[C@H]3C(=O)N[C@H](C(=O)N[C@H](C(=O)O)c4cc(O)cc(O)c4-c4cc3ccc4O)[C@H](O)c3ccc(c(Cl)c3)Oc3cc2cc(c3O[C@@H]2O[C@H](CO)[C@@H](O)[C@H](O)[C@H]2O[C@H]2C[C@](C)(N)[C@H](O)[C@H](C)O2)Oc2ccc(cc2Cl)[C@H]1O [VANCOMYCIN],0.63 µg,0.63 µg,,,,,
COC1=C(Br)[C@@H](O)[C@]2(C=C1Br)CC(C(=O)NCCCC(=O)O)=NO2,,,Active,Active,inactive,Active,
COC1=C(Br)[C@@H](O)[C@]2(C=C1Br)CC(C(=O)NCCCOc1c(Br)cc(CC(N)C(=O)O)cc1Br)=NO2 (some centres not stated),,,Active,Active,inactive,Active,
COC1=C(Br)[C@@H](O)[C@]2(C=C1Br)CC(C(=O)NCCCOc1c(Br)cc(CCN)cc1Br)=NO2,,,Active,Active,inactive,Active,
COC1=C(Br)[C@@H](O)[C@]2(C=C1Br)CC(C(=O)NCCc1ccc(O)c(Br)c1)=NO2,,,,Active,inactive,Active,0.31 µg
CCOC1(CCCNC(=O)C2=NO[C@@]3(C=C(Br)C(OC)=C(Br)[C@H]3O)C2)N=C(N)NC1=O (mixture of isomers),,,Active,Active,inactive,Active,
COc1ccc(C/C(=N\O)C(=O)NCCc2cc(Br)c(OCCCN(C)C)c(Br)c2)cc1Br,,,Active,Active,inactive,Active,
COC1=C(Br)[C@@H](O)[C@]2(C=C1Br)CC(C(=O)NCCc1cc(Br)c(O)c(Br)c1)=NO2,,,,Active,inactive,Active,0.31 µg
CNCCCOc1c(Br)cc(CCNC(=O)/C(Cc2ccc(OC)c(Br)c2)=N/O)cc1Br,,,Active,Active,inactive,Active,
COC1=C(Br)[C@@H](O)[C@]2(C=C1Br)CC(C(=O)NCCCOc1c(Br)cc(C/C(=N\O)C(=O)NCCc3cnc(N)[nH]3)cc1Br)=NO2,,,Active,Active,inactive,Active,
COC1=C(Br)[C@@H](O)[C@]2(C=C1Br)CC(C(N)=O)=NO2,,,Active,Active,inactive,Active,
